Assay results reported in ChEMBL document CHEMBL4033667, “Design, synthesis, and identification of a novel napthalamide-isoselenocyanate compound NISC-6 as a dual Topoisomerase-IIα and Akt pathway inhibitor, and evaluation of its anti-melanoma activity” (Eur J Med Chem, 2017).
Active and inactive are the calls of the source. No cut-off for these calls is given here.

Experiments:
UACC-903 [1] = assay: Antiproliferative activity against human UACC-903 cells harboring BRAF V600E mutant after 24 hrs by MTT assay; format: functional, cell-based; settings: UACC-903, 24 h
Method in brief: (§1)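 MTT viability in melanoma lines grown in DMEM with 10% FBS and pen/strep at 37 °C, 5% CO2. 3000 cells/well, settled overnight, then exposed to compound (0 to 50 µM) in triplicate for 24, 48 or 72 h. MTT (5.0 mg/mL solution) added 3 h before termination. IC50 from non-linear regression (variable slope), mean ± SD.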

UACC-903 [2] = assay: Antiproliferative activity against human UACC-903 cells harboring BRAF V600E mutant after 48 hrs by MTT assay; format: functional, cell-based; settings: UACC-903, 48 h; method in brief: as §1
UACC-903 [3] = assay: Antiproliferative activity against human UACC-903 cells harboring BRAF V600E mutant after 72 hrs by MTT assay; format: functional, cell-based; settings: UACC-903, 72 h; method in brief: as §1
[4] = Antiproliferative activity against human 1205 Lu cells harboring BRAF V600E mutant after 24 hrs by MTT assay; format: functional, cell-based; method in brief: as §1
[5] = Antiproliferative activity against human 1205 Lu cells harboring BRAF V600E mutant after 48 hrs by MTT assay; format: functional, cell-based; method in brief: as §1
[6] = Antiproliferative activity against human 1205 Lu cells harboring BRAF V600E mutant after 72 hrs by MTT assay; format: functional, cell-based; method in brief: as §1
[7] = Antiproliferative activity against human A375M cells harboring BRAF V600E mutant after 24 hrs by MTT assay; format: functional, cell-based; method in brief: as §1
[8] = Antiproliferative activity against human A375M cells harboring BRAF V600E mutant after 48 hrs by MTT assay; format: functional, cell-based; method in brief: as §1
[9] = Antiproliferative activity against human A375M cells harboring BRAF V600E mutant after 72 hrs by MTT assay; format: functional, cell-based; method in brief: as §1
CHL-1 [10] = assay: Antiproliferative activity against human CHL-1 cells harboring wild type BRAF after 24 hrs by MTT assay; format: functional, cell-based; settings: CHL-1, 24 h; method in brief: as §1
CHL-1 [11] = assay: Antiproliferative activity against human CHL-1 cells harboring wild type BRAF after 48 hrs by MTT assay; format: functional, cell-based; settings: CHL-1, 48 h; method in brief: as §1
CHL-1 [12] = assay: Antiproliferative activity against human CHL-1 cells harboring wild type BRAF after 72 hrs by MTT assay; format: functional, cell-based; settings: CHL-1, 72 h; method in brief: as §1
NHDF [13] = assay: Cytotoxicity against human NHDF cells assessed as reduction in cell viability at 2.5 uM after 48 hrs by MTT assay; format: cell-based
Method in brief: (§2)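 nHDF normal fibroblasts grown in serum-free fibroblast basal medium with growth kit and pen/strep/amphotericin B. Treated 48 h at set concentrations, with viability read by MTT assay.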

NHDF [14] = assay: Cytotoxicity against human NHDF cells assessed as reduction in cell viability at 5 uM after 48 hrs by MTT assay; format: cell-based; method in brief: as §2
[15] = target: DNA topoisomerase 2-alpha (Homo sapiens) (UniProt P11388); assay: Inhibition of human DNA topoisomerase 2alpha assessed as decrease in relaxation of supercoiled pBR322 DNA at 0.5 to 5 uM after 1 hr by ethidium bromide staining-based agarose gel electrophoresis
Method in brief: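 Kit-based relaxation assay: supercoiled plasmid DNA with 4 units of human Topo-IIα in assay buffer plus test agent or DMSO at 37 °C (1 h in legend, 30 min in methods). Stopped with 10% SDS, then proteinase K 15 min at 37 °C. Run on 1% agarose 1-2 h, ethidium bromide 2 h, destain 15 min in TAE, UV imaging.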

Homo sapiens = species on record: Homo sapiens; assay: Inhibition of DNA topoisomerase 2 in human UACC-903 cells assessed as increase in H2AX phosphorylation at 5 uM after 6 hrs by DAPI staining-based immunocytochemistry analysis; format: cell-based
Method in brief: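 UACC903 cells (1.6 × 10^5) on coverslips overnight, then 5 µM or DMSO for 6 h. Fixed in 4% formaldehyde and blocked 1 h (0.3% Triton X-100, 5% donkey serum). Anti-p-H2A.X 1:500 overnight at 4 °C, then Alexa Fluor 488 secondary 1:500 with phalloidin for 1 h. DAPI mounting, imaged at 60X.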

[16] = target: RAC-alpha serine/threonine-protein kinase (Homo sapiens) (UniProt P31749); assay: Inhibition of Akt-phosphorylation in human UACC-903 cells after 24 hrs by Western blot analysis; format: cell-based
Method in brief: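 UACC903 cells treated with increasing doses for 24 h, then lysed in RIPA with protease and phosphatase inhibitors and spun 15,000 rpm for 10 min. Lysates resolved on 4-12% gel, moved to PVDF and probed for phospho-Akt and pan-Akt. β-actin served as loading control; detection by ECL.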

[17] = target: Mitogen-activated protein kinase; ERK1/ERK2 (Homo sapiens) (UniProt P27361+P28482); assay: Inhibition of Erk1/2 phosphorylation in human UACC-903 cells at 2.5 to 5 uM after 24 hrs by Western blot analysis; format: cell-based
UACC-903 [18] = assay: Induction of apoptosis in human UACC-903 cells assessed as viable cells at 5 uM after 24 hrs by Annexin-V/7-AAD staining-based fluorescence assay (reference value: 83.90%); format: functional; settings: UACC-903, 24 h, read-out: Activity
UACC-903 [19] = assay: Induction of apoptosis in human UACC-903 cells assessed as early apoptotic cells at 5 uM after 24 hrs by Annexin-V/7-AAD staining-based fluorescence assay (reference value: 13.15%); format: functional
UACC-903 [20] = assay: Induction of apoptosis in human UACC-903 cells assessed as late apoptotic cells at 5 uM after 24 hrs by Annexin-V/7-AAD staining-based fluorescence assay (reference value: 2.78%); format: functional
UACC-903 [21] = assay: Induction of apoptosis in human UACC-903 cells assessed as necrotic cells at 5 uM after 24 hrs by Annexin-V/7-AAD staining-based fluorescence assay (reference value: 0.17%); format: functional
UACC-903 [22] = assay: Induction of apoptosis in human UACC-903 cells assessed as viable cells at 10 uM after 24 hrs by Annexin-V/7-AAD staining-based fluorescence assay (reference value: 83.90%); format: functional; settings: UACC-903, 24 h, read-out: Activity
UACC-903 [23] = assay: Induction of apoptosis in human UACC-903 cells assessed as early apoptotic cells at 10 uM after 24 hrs by Annexin-V/7-AAD staining-based fluorescence assay (reference value: 13.15%); format: functional
UACC-903 [24] = assay: Induction of apoptosis in human UACC-903 cells assessed as late apoptotic cells at 10 uM after 24 hrs by Annexin-V/7-AAD staining-based fluorescence assay (reference value: 2.78%); format: functional
UACC-903 [25] = assay: Induction of apoptosis in human UACC-903 cells assessed as necrotic cells at 10 uM after 24 hrs by Annexin-V/7-AAD staining-based fluorescence assay (reference value: 0.17%); format: functional
UACC-903 [26] = assay: Induction of apoptosis in human UACC-903 cells assessed as increase in caspase 3/7 activity by measuring viable cells at 5 uM after 24 hrs by 7-AAD staining-based fluorescence assay (reference value: 77.50%); format: functional
Method in brief: (§3)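 Muse caspase-3/7 kit on UACC903 cells after 24 h at given doses or DMSO. Cell-permeant NucView DEVD-linked DNA dye fluoresces after cleavage by active caspase 3/7. 7-AAD marks cells with compromised membranes. Gates: live, early apoptotic (caspase+/7-AAD−), late apoptotic (both +), necrotic (7-AAD+ only).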

UACC-903 [27] = assay: Induction of apoptosis in human UACC-903 cells assessed as increase in caspase 3/7 activity by measuring early apoptotic cells at 5 uM after 24 hrs by 7-AAD staining-based fluorescence assay (reference value: 16.08%); format: functional; method in brief: as §3
UACC-903 [28] = assay: Induction of apoptosis in human UACC-903 cells assessed as increase in caspase 3/7 activity by measuring late apoptotic cells at 5 uM after 24 hrs by 7-AAD staining-based fluorescence assay (reference value: 6.08%); format: functional; method in brief: as §3
UACC-903 [29] = assay: Induction of apoptosis in human UACC-903 cells assessed as increase in caspase 3/7 activity by measuring necrotic cells at 5 uM after 24 hrs by 7-AAD staining-based fluorescence assay (reference value: 0.34%); format: functional; method in brief: as §3
UACC-903 [30] = assay: Induction of apoptosis in human UACC-903 cells assessed as increase in caspase 3/7 activity by measuring viable cells at 10 uM after 24 hrs by 7-AAD staining-based fluorescence assay (reference value: 77.50%); format: functional; method in brief: as §3
UACC-903 [31] = assay: Induction of apoptosis in human UACC-903 cells assessed as increase in caspase 3/7 activity by measuring early apoptotic cells at 10 uM after 24 hrs by 7-AAD staining-based fluorescence assay (reference value: 16.08%); format: functional; method in brief: as §3
UACC-903 [32] = assay: Induction of apoptosis in human UACC-903 cells assessed as increase in caspase 3/7 activity by measuring late apoptotic cells at 10 uM after 24 hrs by 7-AAD staining-based fluorescence assay (reference value: 6.08%); format: functional; method in brief: as §3
UACC-903 [33] = assay: Induction of apoptosis in human UACC-903 cells assessed as increase in caspase 3/7 activity by measuring necrotic cells at 10 uM after 24 hrs by 7-AAD staining-based fluorescence assay (reference value: 0.34%); format: functional; method in brief: as §3
Mus musculus = assay: Toxicity in Harlan Sprague Dawley mouse xenografted with human UACC-903 cells assessed as body weight loss at 0.6 umole, ip administered 3 times a week measured during compound dosing relative to control; format: organism-based; settings: in vivo
Method in brief: (§4)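 5×10^6 UACC 903 cells in 0.2 mL DMEM/10% FBS injected s.c. into both flanks of 4-6 week female athymic nude mice. From day 6, randomised groups (5 mice, 2 tumours each) received i.p. DMSO or 0.6 µmole in DMSO (100 µL) three times weekly. Caliper tumour volume and body weight taken thrice weekly to day 40; mean ± SEM.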

UACC-903 [34] = assay: Antitumor activity against human UACC-903 cells xenografted in Harlan Sprague Dawley mouse assessed as reduction in tumor burden at 0.6 umole, ip administered 3 times a week measured on day 40 relative to vehicle-treated control; format: functional; set-up: scale not given: the % may be the effect or the level left; method in brief: as §4
CHL-1 [35] = assay: Potency index, ratio of PLX-4032 IC50 to test compound IC50 for human CHL-1 cells harboring wild type BRAF after 72 hrs; format: functional

Chain of DNA topoisomerase 2-alpha (Homo sapiens) (P11388 whole entry): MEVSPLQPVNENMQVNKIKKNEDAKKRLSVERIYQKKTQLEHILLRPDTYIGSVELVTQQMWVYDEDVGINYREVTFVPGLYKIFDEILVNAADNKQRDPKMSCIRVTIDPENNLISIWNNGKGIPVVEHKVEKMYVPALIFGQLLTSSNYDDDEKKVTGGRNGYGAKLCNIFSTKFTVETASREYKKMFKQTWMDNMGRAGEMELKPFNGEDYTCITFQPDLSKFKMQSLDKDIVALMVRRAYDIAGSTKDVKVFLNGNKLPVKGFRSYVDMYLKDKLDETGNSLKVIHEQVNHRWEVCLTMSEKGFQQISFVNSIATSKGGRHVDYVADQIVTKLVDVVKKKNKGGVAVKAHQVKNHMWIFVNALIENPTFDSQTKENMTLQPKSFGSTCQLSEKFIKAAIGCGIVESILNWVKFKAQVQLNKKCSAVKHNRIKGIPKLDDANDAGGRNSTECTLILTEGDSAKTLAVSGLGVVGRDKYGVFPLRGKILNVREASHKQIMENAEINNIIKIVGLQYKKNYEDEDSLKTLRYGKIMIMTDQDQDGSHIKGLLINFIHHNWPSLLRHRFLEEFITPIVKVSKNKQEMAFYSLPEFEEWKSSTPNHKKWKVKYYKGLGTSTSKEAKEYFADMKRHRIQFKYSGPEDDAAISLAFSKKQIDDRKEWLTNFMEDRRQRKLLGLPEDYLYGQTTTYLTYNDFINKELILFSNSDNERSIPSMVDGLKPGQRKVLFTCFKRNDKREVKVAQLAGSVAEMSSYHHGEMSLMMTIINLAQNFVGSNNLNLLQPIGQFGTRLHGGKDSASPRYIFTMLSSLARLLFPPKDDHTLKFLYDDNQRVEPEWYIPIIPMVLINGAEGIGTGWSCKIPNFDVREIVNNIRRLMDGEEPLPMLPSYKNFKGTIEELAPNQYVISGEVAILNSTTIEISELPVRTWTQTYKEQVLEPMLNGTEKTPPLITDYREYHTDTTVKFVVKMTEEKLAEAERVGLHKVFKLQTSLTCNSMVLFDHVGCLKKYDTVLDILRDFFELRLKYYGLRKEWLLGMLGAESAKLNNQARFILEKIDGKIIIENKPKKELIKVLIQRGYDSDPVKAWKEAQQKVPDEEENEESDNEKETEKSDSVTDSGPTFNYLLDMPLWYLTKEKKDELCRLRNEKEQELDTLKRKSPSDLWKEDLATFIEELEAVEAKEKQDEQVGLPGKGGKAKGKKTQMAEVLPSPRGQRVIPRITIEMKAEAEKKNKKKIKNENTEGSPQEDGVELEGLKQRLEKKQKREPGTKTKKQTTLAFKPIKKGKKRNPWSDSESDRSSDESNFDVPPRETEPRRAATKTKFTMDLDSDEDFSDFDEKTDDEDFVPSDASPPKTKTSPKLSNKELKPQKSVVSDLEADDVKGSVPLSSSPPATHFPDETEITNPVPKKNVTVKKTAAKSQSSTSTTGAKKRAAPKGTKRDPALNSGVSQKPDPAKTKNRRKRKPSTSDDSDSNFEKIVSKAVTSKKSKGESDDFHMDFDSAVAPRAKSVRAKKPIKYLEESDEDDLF
Chain of Mitogen-activated protein kinase; ERK1/ERK2 (Homo sapiens) (P27361 whole entry, looked up): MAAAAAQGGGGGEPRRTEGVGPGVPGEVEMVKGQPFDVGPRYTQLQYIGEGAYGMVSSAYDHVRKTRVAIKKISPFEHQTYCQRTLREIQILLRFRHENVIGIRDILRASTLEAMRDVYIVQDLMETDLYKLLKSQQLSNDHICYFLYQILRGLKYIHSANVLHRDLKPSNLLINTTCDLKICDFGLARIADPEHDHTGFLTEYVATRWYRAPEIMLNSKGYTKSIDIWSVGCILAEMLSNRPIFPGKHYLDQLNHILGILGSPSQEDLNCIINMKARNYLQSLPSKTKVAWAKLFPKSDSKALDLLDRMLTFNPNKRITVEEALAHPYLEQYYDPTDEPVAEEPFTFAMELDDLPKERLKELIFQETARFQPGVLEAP
Chain of Mitogen-activated protein kinase; ERK1/ERK2 (Homo sapiens) (P28482 whole entry, looked up): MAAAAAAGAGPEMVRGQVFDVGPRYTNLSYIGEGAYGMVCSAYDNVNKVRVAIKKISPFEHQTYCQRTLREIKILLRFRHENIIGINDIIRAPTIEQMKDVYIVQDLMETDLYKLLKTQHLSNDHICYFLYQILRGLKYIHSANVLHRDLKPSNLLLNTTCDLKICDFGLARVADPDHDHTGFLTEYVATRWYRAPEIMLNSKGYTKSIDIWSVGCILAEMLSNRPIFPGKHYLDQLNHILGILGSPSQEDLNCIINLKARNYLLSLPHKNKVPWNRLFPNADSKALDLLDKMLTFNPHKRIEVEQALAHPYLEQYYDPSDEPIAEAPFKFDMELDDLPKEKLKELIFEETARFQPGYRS
Chain of RAC-alpha serine/threonine-protein kinase (Homo sapiens) (P31749 whole entry): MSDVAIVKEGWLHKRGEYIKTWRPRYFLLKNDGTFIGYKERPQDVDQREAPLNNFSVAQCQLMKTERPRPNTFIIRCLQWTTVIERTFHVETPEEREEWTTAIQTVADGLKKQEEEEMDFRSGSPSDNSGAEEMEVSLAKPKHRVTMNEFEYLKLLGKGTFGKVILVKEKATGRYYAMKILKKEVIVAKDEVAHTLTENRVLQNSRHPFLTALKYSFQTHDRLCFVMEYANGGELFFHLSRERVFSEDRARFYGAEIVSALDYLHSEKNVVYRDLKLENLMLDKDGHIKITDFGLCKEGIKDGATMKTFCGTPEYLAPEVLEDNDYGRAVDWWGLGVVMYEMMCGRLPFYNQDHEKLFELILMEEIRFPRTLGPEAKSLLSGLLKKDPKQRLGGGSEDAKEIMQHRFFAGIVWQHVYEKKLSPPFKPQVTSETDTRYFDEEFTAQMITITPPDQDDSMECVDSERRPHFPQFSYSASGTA

## N=C(N)[Se]CCN1C(=O)c2cccc3cc([N+](=O)[O-])cc(c23)C1=O
UACC-903 [1]
  IC50: > 50 µM
UACC-903 [2]
  IC50: 18.1 µM
UACC-903 [3]
  IC50: 14 µM
[4]
  IC50: > 50 µM
[5]
  IC50: > 50 µM
[6]
  IC50: 39.6 µM
[7]
  IC50: > 50 µM
[8]
  IC50: > 50 µM
[9]
  IC50: 25.8 µM
CHL-1 [10]
  IC50: > 50 µM
CHL-1 [11]
  IC50: 8.5 µM
CHL-1 [12]
  IC50: 13.5 µM

## O=C1c2cccc3cccc(c23)C(=O)N1CCCCCCN=C=[Se]
UACC-903 [1]
  IC50: 13.4 µM
UACC-903 [2]
  IC50: 2.5 µM
UACC-903 [3]
  IC50: 1.7 µM
[4]
  IC50: 13.4 µM
[5]
  IC50: 10.6 µM
[6]
  IC50: 13.4 µM
[7]
  IC50: 11.8 µM
[8]
  IC50: 2.7 µM
[9]
  IC50: 4.4 µM
CHL-1 [10]
  IC50: 13.7 µM
CHL-1 [11]
  IC50: 1.5 µM
CHL-1 [12]
  IC50: 0.8 µM
NHDF [13]
  Activity: > 70%
NHDF [14]
  Activity: > 70%
[15]
  inhibition: Active
Homo sapiens
  inhibition: Active
[16]
  inhibition: Dose-dependent effect
[17]
  inhibition: inactive
UACC-903 [18]
  viability at 5 µM: 83.2%
UACC-903 [19]
  Activity: 11.47%
UACC-903 [20]
  Activity: 4.52%
UACC-903 [21]
  Activity: 0.84%
UACC-903 [22]
  viability at 10 µM: 49.1%
UACC-903 [23]
  Activity: 35%
UACC-903 [24]
  Activity: 15.52%
UACC-903 [25]
  Activity: 0.35%
UACC-903 [26]
  Activity: 69.34%
UACC-903 [27]
  Activity: 20.72%
UACC-903 [28]
  Activity: 9.86%
UACC-903 [29]
  Activity: 0.08%
UACC-903 [30]
  Activity: 54.44%
UACC-903 [31]
  Activity: 3%
UACC-903 [32]
  Activity: 41.76%
UACC-903 [33]
  Activity: 0.8%
Mus musculus
  Activity: Non-Toxic
UACC-903 [34]
  Activity: 69%
CHL-1 [35]
  Ratio IC50: 15
